# Assay results reported in PMC9116722 (Cancer chemotherapy and pharmacology, 2022).
# Experiment: Adverse events
# Assay type: in vivo, human
# Outline: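 Patients with germline BRCA-mutated cancers, or BRCA-wildtype TNBC or platinum-refractory ovarian cancer, took oral drug continuously twice daily in 28-day cycles. There were nine dose levels from 50 to 500 mg BID under 3+3 escalation, run separately per cohort after the first DLT. Toxicities were graded by CTCAE v4.0, with DLTs assessed during cycle 1.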
compound,measurement,setting,value
C[C@]1(c2nc3c(C(N)=O)cccc3[nH]2)CCCN1 [veliparib],"Hypophosphatemia, Grade 2",BRCAmut and BRCAwt combined,4 (4) number of patients (%)
same,"Hypophosphatemia, Grade 3",BRCAmut and BRCAwt combined,2 (2) number of patients (%)
same,"Hypophosphatemia, Grade 4",BRCAmut and BRCAwt combined,0 (0) number of patients (%)
same,"Insomnia, Any Grade",BRCAmut and BRCAwt combined,7 (7) number of patients (%)
same,"Insomnia, Grade 1",BRCAmut and BRCAwt combined,6 (6) number of patients (%)
same,"Insomnia, Grade 2",BRCAmut and BRCAwt combined,1 (1) number of patients (%)
same,"Insomnia, Grade 3",BRCAmut and BRCAwt combined,0 (0) number of patients (%)
same,"Insomnia, Grade 4",BRCAmut and BRCAwt combined,0 (0) number of patients (%)
same,"Lymphocyte count decreased, Any Grade",BRCAmut and BRCAwt combined,37 (38) number of patients (%)
same,"Lymphocyte count decreased, Grade 1",BRCAmut and BRCAwt combined,7 (7) number of patients (%)
same,"Lymphocyte count decreased, Grade 2",BRCAmut and BRCAwt combined,15 (15) number of patients (%)
same,"Lymphocyte count decreased, Grade 3",BRCAmut and BRCAwt combined,14 (14) number of patients (%)
same,"Lymphocyte count decreased, Grade 4",BRCAmut and BRCAwt combined,1 (1) number of patients (%)
same,"Myalgia, Any Grade",BRCAmut and BRCAwt combined,5 (5) number of patients (%)
same,"Myalgia, Grade 1",BRCAmut and BRCAwt combined,4 (4) number of patients (%)
same,"Myalgia, Grade 2",BRCAmut and BRCAwt combined,1 (1) number of patients (%)
same,"Myalgia, Grade 3",BRCAmut and BRCAwt combined,0 (0) number of patients (%)
same,"Myalgia, Grade 4",BRCAmut and BRCAwt combined,0 (0) number of patients (%)
same,"Nausea, Any Grade",BRCAmut and BRCAwt combined,64 (65) number of patients (%)
same,"Nausea, Grade 1",BRCAmut and BRCAwt combined,42 (43) number of patients (%)
same,"Nausea, Grade 2",BRCAmut and BRCAwt combined,20 (20) number of patients (%)
same,"Nausea, Grade 3",BRCAmut and BRCAwt combined,2 (2) number of patients (%)
same,"Nausea, Grade 4",BRCAmut and BRCAwt combined,0 (0) number of patients (%)
same,"Neutrophil count decreased, Any Grade",BRCAmut and BRCAwt combined,17 (17) number of patients (%)
same,"Neutrophil count decreased, Grade 1",BRCAmut and BRCAwt combined,13 (13) number of patients (%)
same,"Neutrophil count decreased, Grade 2",BRCAmut and BRCAwt combined,4 (4) number of patients (%)
same,"Neutrophil count decreased, Grade 3",BRCAmut and BRCAwt combined,0 (0) number of patients (%)
same,"Neutrophil count decreased, Grade 4",BRCAmut and BRCAwt combined,0 (0) number of patients (%)
same,"Platelet count decreased, Any Grade",BRCAmut and BRCAwt combined,18 (18) number of patients (%)
same,"Platelet count decreased, Grade 1",BRCAmut and BRCAwt combined,14 (14) number of patients (%)
same,"Platelet count decreased, Grade 2",BRCAmut and BRCAwt combined,3 (3) number of patients (%)
same,"Platelet count decreased, Grade 3",BRCAmut and BRCAwt combined,0 (0) number of patients (%)
same,"Platelet count decreased, Grade 4",BRCAmut and BRCAwt combined,1 (1) number of patients (%)
same,"Vomiting, Any Grade",BRCAmut and BRCAwt combined,32 (33) number of patients (%)
same,"Vomiting, Grade 1",BRCAmut and BRCAwt combined,25 (26) number of patients (%)
same,"Vomiting, Grade 2",BRCAmut and BRCAwt combined,7 (7) number of patients (%)
same,"White blood cell decreased, Any Grade",BRCAmut and BRCAwt combined,27 (28) number of patients (%)
same,"White blood cell decreased, Grade 1",BRCAmut and BRCAwt combined,20 (20) number of patients (%)
same,"White blood cell decreased, Grade 2",BRCAmut and BRCAwt combined,7 (7) number of patients (%)
same,"White blood cell decreased, Grade 3",BRCAmut and BRCAwt combined,0 (0) number of patients (%)
same,"White blood cell decreased, Grade 4",BRCAmut and BRCAwt combined,0 (0) number of patients (%)
same,grade 3/4 decreased lymphocyte count,BRCAmut group,14%
same,incidence of grade 3/4 toxicity,BRCAmut group,24%
same,"Abdominal pain, Grade 3","BRCAmut, DL1 50/50 mg AM/PM",0 number of patients (%)
same,"Alkaline phosphatase increased, Grade 3","BRCAmut, DL1 50/50 mg AM/PM",1 (14) number of patients (%)
same,"Anemia, Grade 3","BRCAmut, DL1 50/50 mg AM/PM",0 number of patients (%)
same,"Anemia, Grade 4","BRCAmut, DL1 50/50 mg AM/PM",0 number of patients (%)
same,Any Grade 3/4 toxicity,"BRCAmut, DL1 50/50 mg AM/PM",1 (14) number of patients (%)
same,Any Grade 3 toxicity,"BRCAmut, DL1 50/50 mg AM/PM",1 (14) number of patients (%)
same,Any Grade 4 toxicity,"BRCAmut, DL1 50/50 mg AM/PM",0 number of patients (%)
same,"Appendicitis, Grade 3","BRCAmut, DL1 50/50 mg AM/PM",0 number of patients (%)
same,"Aspartate aminotransferase increased, Grade 3","BRCAmut, DL1 50/50 mg AM/PM",1 (14) number of patients (%)
same,"Dehydration, Grade 3","BRCAmut, DL1 50/50 mg AM/PM",0 number of patients (%)
same,"Dyspnea, Grade 4","BRCAmut, DL1 50/50 mg AM/PM",0 number of patients (%)
same,"Fatigue, Grade 3","BRCAmut, DL1 50/50 mg AM/PM",0 number of patients (%)
same,"Headache, Grade 3","BRCAmut, DL1 50/50 mg AM/PM",0 number of patients (%)
same,"Hypophosphatemia, Grade 3","BRCAmut, DL1 50/50 mg AM/PM",0 number of patients (%)
same,"Lymphocyte count decreased, Grade 3","BRCAmut, DL1 50/50 mg AM/PM",0 number of patients (%)
same,"Lymphocyte count decreased, Grade 4","BRCAmut, DL1 50/50 mg AM/PM",0 number of patients (%)
same,"Nausea, Grade 3","BRCAmut, DL1 50/50 mg AM/PM",0 number of patients (%)
same,"Platelet count decreased, Grade 4","BRCAmut, DL1 50/50 mg AM/PM",0 number of patients (%)
same,"Thromboembolic event, Grade 3","BRCAmut, DL1 50/50 mg AM/PM",0 number of patients (%)
same,"Thromboembolic event, Grade 4","BRCAmut, DL1 50/50 mg AM/PM",0 number of patients (%)
same,"Urinary tract infection, Grade 3","BRCAmut, DL1 50/50 mg AM/PM",0 number of patients (%)
same,"Abdominal pain, Grade 3","BRCAmut, DL2 100/50 mg AM/PM",0 number of patients (%)
same,"Alkaline phosphatase increased, Grade 3","BRCAmut, DL2 100/50 mg AM/PM",0 number of patients (%)
same,"Anemia, Grade 3","BRCAmut, DL2 100/50 mg AM/PM",0 number of patients (%)
same,"Anemia, Grade 4","BRCAmut, DL2 100/50 mg AM/PM",0 number of patients (%)
same,Any Grade 3/4 toxicity,"BRCAmut, DL2 100/50 mg AM/PM",1 (33) number of patients (%)
same,Any Grade 3 toxicity,"BRCAmut, DL2 100/50 mg AM/PM",0 number of patients (%)
same,Any Grade 4 toxicity,"BRCAmut, DL2 100/50 mg AM/PM",1 (33) number of patients (%)
same,"Appendicitis, Grade 3","BRCAmut, DL2 100/50 mg AM/PM",0 number of patients (%)
same,"Aspartate aminotransferase increased, Grade 3","BRCAmut, DL2 100/50 mg AM/PM",0 number of patients (%)
same,"Dehydration, Grade 3","BRCAmut, DL2 100/50 mg AM/PM",0 number of patients (%)
same,"Dyspnea, Grade 4","BRCAmut, DL2 100/50 mg AM/PM",0 number of patients (%)
same,"Fatigue, Grade 3","BRCAmut, DL2 100/50 mg AM/PM",0 number of patients (%)
same,"Headache, Grade 3","BRCAmut, DL2 100/50 mg AM/PM",0 number of patients (%)
same,"Hypophosphatemia, Grade 3","BRCAmut, DL2 100/50 mg AM/PM",0 number of patients (%)
same,"Lymphocyte count decreased, Grade 3","BRCAmut, DL2 100/50 mg AM/PM",0 number of patients (%)
same,"Lymphocyte count decreased, Grade 4","BRCAmut, DL2 100/50 mg AM/PM",0 number of patients (%)
same,"Nausea, Grade 3","BRCAmut, DL2 100/50 mg AM/PM",0 number of patients (%)
same,"Platelet count decreased, Grade 4","BRCAmut, DL2 100/50 mg AM/PM",0 number of patients (%)
same,"Thromboembolic event, Grade 3","BRCAmut, DL2 100/50 mg AM/PM",0 number of patients (%)
same,"Thromboembolic event, Grade 4","BRCAmut, DL2 100/50 mg AM/PM",1 (33) number of patients (%)
same,"Urinary tract infection, Grade 3","BRCAmut, DL2 100/50 mg AM/PM",0 number of patients (%)
same,"Abdominal pain, Grade 3","BRCAmut, DL3 100/100 mg AM/PM",0 number of patients (%)
same,"Alkaline phosphatase increased, Grade 3","BRCAmut, DL3 100/100 mg AM/PM",0 number of patients (%)
